Measurements: ChEMBL document CHEMBL4138211, “Regio- and stereoselective synthesis of dispirooxindole-pyrrolocarbazole hybrids via 1,3-dipolar cycloaddition reactions: Cytotoxic activity and SAR studies” (Eur J Med Chem, 2018)
Activity calls are given as the source filed them. No cut-off for these calls is given here.

Columns and labels:
[1] = system: MCF7; assay: Induction of apoptosis in human MCF7 cells assessed as early apoptotic cells at 10 uM after 6 hrs by Annexin V-FITC/propidium iodide staining based flow cytometry (reference value: 0.88%); format: functional
Summary of the method: (§1)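 Cells at 1×10⁵/mL exposed to 5, 10 or 20 μM (printed as μM/ml) for 6 h, with an untreated control. Harvested, PBS-washed and trypsinised, then spun at 200×g for 10 min. Stained with annexin V-FITC/propidium iodide for 10-15 min at 25 °C. Quadrant analysis gives live, early apoptotic, late apoptotic and necrotic fractions.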

[2] = system: MCF7; assay: Induction of apoptosis in human MCF7 cells assessed as necrotic cells at 5 uM after 6 hrs by Annexin V-FITC/propidium iodide staining based flow cytometry (reference value: 0.0%); format: functional; summary of the method: as §1
[3] = system: MCF7; assay: Induction of apoptosis in human MCF7 cells assessed as late apoptotic cells at 20 uM after 6 hrs by Annexin V-FITC/propidium iodide staining based flow cytometry (reference value: 0.0%); format: functional; summary of the method: as §1
[4] = system: A549; assay: Induction of apoptosis in human A549 cells assessed as membrane blebbing after 24 hrs by brightfield inverted light microscopic analysis; format: functional, cell-based
[5] = system: MCF7; assay: Induction of apoptosis in human MCF7 cells assessed as cell shrinkage after 24 hrs by brightfield inverted light microscopic analysis; format: functional, cell-based
[6] = system: MCF7; assay: Induction of apoptosis in human MCF7 cells assessed as viable cells at 10 uM after 6 hrs by Annexin V-FITC/propidium iodide staining based flow cytometry (reference value: 99.12%); format: functional; conditions: MCF7, 6 h, read-out: Activity; summary of the method: as §1
[7] = system: A549; assay: Induction of apoptosis in human A549 cells assessed as late apoptotic cells at 20 uM after 6 hrs by Annexin V-FITC/propidium iodide staining based flow cytometry (reference value: 0.0%); format: functional; summary of the method: as §1
[8] = system: A549; assay: Induction of apoptosis in human A549 cells assessed as necrotic cells at 5 uM after 6 hrs by Annexin V-FITC/propidium iodide staining based flow cytometry (reference value: 0.0%); format: functional; summary of the method: as §1
[9] = system: A549; assay: Induction of apoptosis in human A549 cells assessed as early apoptotic cells at 20 uM after 6 hrs by Annexin V-FITC/propidium iodide staining based flow cytometry (reference value: 0.77%); format: functional; summary of the method: as §1
[10] = system: MCF7; assay: Induction of apoptosis in human MCF7 cells assessed as membrane blebbing after 24 hrs by brightfield inverted light microscopic analysis; format: functional, cell-based
[11] = system: MCF7; assay: Induction of apoptosis in human MCF7 cells assessed as early apoptotic cells at 5 uM after 6 hrs by Annexin V-FITC/propidium iodide staining based flow cytometry (reference value: 0.88%); format: functional; summary of the method: as §1
[12] = system: MCF7; assay: Induction of apoptosis in human MCF7 cells assessed as early apoptotic cells at 20 uM after 6 hrs by Annexin V-FITC/propidium iodide staining based flow cytometry (reference value: 0.88%); format: functional; summary of the method: as §1
[13] = system: A549; assay: Induction of apoptosis in human A549 cells assessed as late apoptotic cells at 10 uM after 6 hrs by Annexin V-FITC/propidium iodide staining based flow cytometry (reference value: 0.0%); format: functional; summary of the method: as §1
[14] = system: MCF7; assay: Induction of apoptosis in human MCF7 cells assessed as viable cells at 20 uM after 6 hrs by Annexin V-FITC/propidium iodide staining based flow cytometry (reference value: 99.12%); format: functional; conditions: MCF7, 6 h, read-out: Activity; summary of the method: as §1
[15] = system: MCF7; assay: Induction of apoptosis in human MCF7 cells assessed as necrotic cells at 10 uM after 6 hrs by Annexin V-FITC/propidium iodide staining based flow cytometry (reference value: 0.0%); format: functional; summary of the method: as §1
[16] = system: A549; assay: Induction of apoptosis in human A549 cells assessed as viable cells at 5 uM after 6 hrs by Annexin V-FITC/propidium iodide staining based flow cytometry (reference value: 99.23%); format: functional; conditions: A549, 6 h, read-out: Activity; summary of the method: as §1
[17] = system: MCF7; assay: Induction of apoptosis in human MCF7 cells assessed as late apoptotic cells at 10 uM after 6 hrs by Annexin V-FITC/propidium iodide staining based flow cytometry (reference value: 0.0%); format: functional; summary of the method: as §1
[18] = system: A549; assay: Induction of apoptosis in human A549 cells by acridine orange/ethidium bromide staining-based fluorescence microscopic analysis; format: functional, cell-based
Summary of the method: (§2)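 Treated cells collected and washed in PBS (pH 7.2). Stained with a 1:1 AO/EtBr mixture (each dye […] in water) and held 2 min. Washed twice in PBS and viewed by fluorescence microscopy at 400× with 480 nm excitation. Green intact-membrane cells distinguished from orange/red membrane-damaged cells.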

[19] = system: A549; assay: Induction of apoptosis in human A549 cells assessed as increase in early apoptotic cells after 6 hrs by Annexin V-FITC/propidium iodide staining based flow cytometry; format: functional, cell-based; summary of the method: as §1
[20] = system: A549; assay: Induction of apoptosis in human A549 cells assessed as early apoptotic cells at 10 uM after 6 hrs by Annexin V-FITC/propidium iodide staining based flow cytometry (reference value: 0.77%); format: functional; summary of the method: as §1
[21] = system: MCF7; assay: Induction of apoptosis in human MCF7 cells assessed as damaged cell membranes by acridine orange/ethidium bromide staining-based fluorescence microscopic analysis; format: functional; summary of the method: as §2
[22] = system: MCF7; assay: Induction of apoptosis in human MCF7 cells assessed as increase in early apoptotic cells after 6 hrs by Annexin V-FITC/propidium iodide staining based flow cytometry; format: functional, cell-based; summary of the method: as §1
[23] = system: A549; assay: Induction of apoptosis in human A549 cells assessed as cell shrinkage after 24 hrs by brightfield inverted light microscopic analysis; format: functional, cell-based
[24] = system: MCF7; assay: Induction of apoptosis in human MCF7 cells assessed as necrotic cells at 20 uM after 6 hrs by Annexin V-FITC/propidium iodide staining based flow cytometry (reference value: 0.0%); format: functional; summary of the method: as §1
[25] = system: MCF7; assay: Antiproliferative activity against human MCF7 cells after 48 hrs by MTT assay; format: functional, cell-based
Summary of the method: (§3)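 Cells grown 1×10⁴/well for 48 h to about 75% confluence. Medium then replaced with fresh medium containing serially diluted compounds, followed by a further 48 h. MTT added for 4 h at 37 °C and formazan dissolved in DMSO for 10 min. OD read at 620 nm. IC50 taken from the viability–concentration survival curve. Three independent experiments, each in triplicate.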

[26] = system: MCF7; assay: Induction of apoptosis in human MCF7 cells assessed as nuclear condensation by acridine orange/ethidium bromide staining-based fluorescence microscopic analysis; format: functional, cell-based; summary of the method: as §2
[27] = system: A549; assay: Antiproliferative activity against human A549 cells after 48 hrs by MTT assay; format: functional, cell-based; summary of the method: as §3
[28] = system: MCF7; assay: Induction of apoptosis in human MCF7 cells assessed as nuclear fragmentation after 24 hrs by DAPI staining-based fluorescence microscopic analysis; format: functional, cell-based
Summary of the method: (§4)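 Cells plated on glass coverslips and treated for 24 h, then fixed. Permeabilised with 0.2% Triton X-100 for 10 min at room temperature. DAPI applied for 3 min under a coverslip. Nuclei inspected by fluorescence microscopy for condensed chromatin and fragmentation, against untreated cells.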

[29] = system: A549; assay: Induction of apoptosis in human A549 cells assessed as formation of floating cells after 24 hrs by brightfield inverted light microscopic analysis; format: functional, cell-based
[30] = system: A549; assay: Induction of apoptosis in human A549 cells assessed as late apoptotic cells at 5 uM after 6 hrs by Annexin V-FITC/propidium iodide staining based flow cytometry (reference value: 0.0%); format: functional; summary of the method: as §1
[31] = system: MCF7; assay: Induction of apoptosis in human MCF7 cells by acridine orange/ethidium bromide staining-based fluorescence microscopic analysis; format: functional, cell-based; summary of the method: as §2
[32] = system: A549; assay: Induction of apoptosis in human A549 cells assessed as necrotic cells at 20 uM after 6 hrs by Annexin V-FITC/propidium iodide staining based flow cytometry (reference value: 0.0%); format: functional; summary of the method: as §1
[33] = system: MCF7; assay: Induction of apoptosis in human MCF7 cells assessed as viable cells at 5 uM after 6 hrs by Annexin V-FITC/propidium iodide staining based flow cytometry (reference value: 99.12%); format: functional; conditions: MCF7, 6 h, read-out: Activity; summary of the method: as §1
[34] = system: A549; assay: Induction of apoptosis in human A549 cells assessed as necrotic cells at 10 uM after 6 hrs by Annexin V-FITC/propidium iodide staining based flow cytometry (reference value: 0.0%); format: functional; summary of the method: as §1
[35] = system: MCF7; assay: Induction of apoptosis in human MCF7 cells assessed as formation of floating cells after 24 hrs by brightfield inverted light microscopic analysis; format: functional, cell-based
[36] = system: A549; assay: Induction of apoptosis in human A549 cells assessed as viable cells at 20 uM after 6 hrs by Annexin V-FITC/propidium iodide staining based flow cytometry (reference value: 99.23%); format: functional; conditions: A549, 6 h, read-out: Activity; summary of the method: as §1
[37] = system: A549; assay: Induction of apoptosis in human A549 cells assessed as viable cells at 10 uM after 6 hrs by Annexin V-FITC/propidium iodide staining based flow cytometry (reference value: 99.23%); format: functional; conditions: A549, 6 h, read-out: Activity; summary of the method: as §1
[38] = system: A549; assay: Induction of apoptosis in human A549 cells assessed as increase in late apoptotic cells after 6 hrs by Annexin V-FITC/propidium iodide staining based flow cytometry; format: functional, cell-based; summary of the method: as §1
[39] = system: A549; assay: Induction of apoptosis in human A549 cells assessed as early apoptotic cells at 5 uM after 6 hrs by Annexin V-FITC/propidium iodide staining based flow cytometry (reference value: 0.77%); format: functional; summary of the method: as §1
[40] = system: MCF7; assay: Induction of apoptosis in human MCF7 cells assessed as late apoptotic cells at 5 uM after 6 hrs by Annexin V-FITC/propidium iodide staining based flow cytometry (reference value: 0.0%); format: functional; summary of the method: as §1
[41] = system: A549; assay: Induction of apoptosis in human A549 cells assessed as nuclear fragmentation after 24 hrs by DAPI staining-based fluorescence microscopic analysis; format: functional, cell-based; summary of the method: as §4
[42] = system: MCF7; assay: Induction of apoptosis in human MCF7 cells assessed as increase in late apoptotic cells after 6 hrs by Annexin V-FITC/propidium iodide staining based flow cytometry; format: functional, cell-based; summary of the method: as §1

For O=C1Nc2ccccc2[C@]12N[C@H](c1ccccc1)[C@H](c1cccs1)[C@@]21CCc2c([nH]c3ccc(Cl)cc23)C1=O, the Activity [1] was 23.3%, the Activity [2] was 1.81% and the Activity [3] was 30.2%. For the same compound, the Activity [4] was “Dose-dependent effect”, the Activity [5] was “Dose-dependent effect” and the viability at 10 µM [6] was 62.9%. It also gave an Activity [7] of 28.7%, an Activity [8] of 1.15% and an Activity [9] of 32.15%. The Activity [10] was “Dose-dependent effect”, the Activity [11] was 8.19% and the Activity [12] was 33.56%. It also gave an Activity [13] of 7.65%, a viability at 20 µM [14] of 35.1% and an Activity [15] of 0.98%. For the same compound, the viability at 5 µM [16] was 63.2%, the Activity [17] was 12.82% and the Activity [18] was “Active”. The Activity [19] was “Dose-dependent effect”, the Activity [20] was 17.35% and the Activity [21] was “Active”. For the same compound, the Activity [22] was “Dose-dependent effect”, the Activity [23] was “Dose-dependent effect” and the Activity [24] was 1.12%. The Activity [25] was “Dose-dependent effect”, the IC50 ([25]; MCF7, 48 h) was 13 µM and the Activity [26] was “Active”. For the same compound, the Activity [27] was “Dose-dependent effect”, the IC50 ([27]; A549, 48 h) was 14 µM and the Activity [28] was “Active”. The Activity [29] was “Dose-dependent effect”, the Activity [30] was 6.7% and the Activity [31] was “Active”. For the same compound, the Activity [32] was 1.85%, the viability at 5 µM [33] was 82.5% and the Activity [34] was 2.81%. For the same compound, the Activity [35] was “Dose-dependent effect”, the viability at 20 µM [36] was 37.3% and the viability at 10 µM [37] was 72.2%. For the same compound, the Activity [38] was “Dose-dependent effect”, the Activity [39] was 28.95% and the Activity [40] was 7.55%. The Activity [41] was “Active” and the Activity [42] was “Dose-dependent effect”.
